From PubChem BioAssay
Results filed as inconclusive are left out.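 The calls were made as follows, unless noted: active = inhibition over a set limit, the all-compound mean plus 3 SD, in both replicate runs; inconclusive = over that limit in just one replicate run; inactive = at or under that limit in both runs.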

Tests used:
[1] = S. cerevisiae growth inhibition in permissive medium (OD615), pilot counter-assay for S. cerevisiae lifespan shortening project, permissive growth control (AID 705;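 active = growth inhibition above 25% in both replicates, a cutoff set 3 SD above the mean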); settings: OD615, 24 h, at 10 µM, stronger effect = higher value
Outline: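 assay system = Saccharomyces cerevisiae strain carrying genetically modified DeaD replicative-lifespan system | technique = absorbance (optical density) at 615 nm | buffer or medium = permissive raffinose/galactose medium | timing = cells pre-grown 4 h, then 24 h compound exposure, 30 °C humidified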

[2] = S. cerevisiae growth inhibition in restrictive medium, OD615, pilot screen, restrictive growth control, yeast lifespan reduction project (AID 706;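 active = growth inhibition above a set limit, 3 SD over mean compound inhibition, in both replicates, cut at about 43% in these data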;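 also: modified DeaD lifespan yeast strain shifted to restrictive glucose medium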); settings: OD615, 48 h, at 10 µM, stronger effect = higher value
Outline: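 System: modified S. cerevisiae. Buffer or medium: CSMM-D glucose medium. Incubation: 4 h pre-growth plus 48 h compound exposure, 30 °C. Detection: absorbance (optical density) measured at 615 nm.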

[3] = doxorubicin toxicity protection in MRP-1 cells – H69AR cells, CellTiter-Glo, duplicate, MRP-1 activator project, pilot screen (AID 807;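 active = viability increase at or above a cutoff of the median across tested compounds plus 3 SD, cut at about 8.5% in these data, passing the limit was not always enough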;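 also: compound pretreatment 18-22 h then 72 h combined with doxorubicin; 0% = doxorubicin alone and 100% = vehicle without doxorubicin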); settings: H69AR viability with doxorubicin, CellTiter-Glo luminescence; at 10 µM; stronger effect = higher value
[4] = viability of HCT116 without oncogenic beta-catenin – human colon tumor cells, pilot screen (AID 823;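 active = cell viability at or below a set limit in both duplicate runs, the limit being the all-compound median minus 4 SD, cut at about 23% in these data, passing the limit was not always enough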;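 also: 0% = wells killed by 20 µM Hyamine and 100% = untreated DMSO cell wells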); settings: HCT116 beta-catenin knockout viability, CellTiter-Glo, 60 h; at 10 µM; stronger effect = lower value
[5] = viability of PTEN-null HCT116 cells – cell-based, HCT116 clonal line, CellTiter-Glo, pilot screen (AID 824;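 active = viability at or below 27.92% in each of two runs, the all-compound median minus 4 SD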;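 also: 0% = 20 µM Hyamine control and 100% = vehicle cell control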); settings: HCT116 PTEN-deleted viability, 60 h, at 10 µM, stronger effect = lower value
[6] = RAM pathway blockade in budding yeast – dse1pr::URA3 reporter, 5-FOA selection, pilot screen (AID 869);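 also: 0% = DMSO wells with no growth and 100% = 10 µM 1-NA-PP1 with full growth; RAM network block rescues cells from 5-FOA so hits raise OD615 growth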; settings: S. cerevisiae dse1pr::URA3 5-FOA growth, OD615, 2 d; at 10 µM; stronger effect = higher value; strain carries analog-sensitive mutant Cbk1 kinase
[7] = RAM signaling pathway blockade in yeast – S. cerevisiae, Pdr1DBD-CYC8 efflux-inhibited sensitized strain, primary screen (AID 1298;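 active = RAM network inhibition above 8.4% in each of two replicates, 3 SD over the compound average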;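 also: 0% = DMSO untreated cells without growth and 100% = 10 µM 1-NA-PP1 full growth; higher means more yeast growth rescued from 5-FOA killing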); settings: S. cerevisiae cbk1-as DSE1-URA3 strain, 5-FOA growth OD615, 2 d; at 50 µM; stronger effect = higher value

Cn1c(=O)oc2cc(S(=O)(=O)N3CCCC(C(=O)Nc4ccc5c(c4)OCCO5)C3)ccc21 (stereo not given)
inactive: growth inhibition [1] -0.19% | growth inhibition [2] -4.89% | viability increase [3] -1.81% | viability [4] 89.5% | viability [5] 90% | inhibition [6] 1.42% | RAM network inhibition [7] 1.66%

O=C1CN(C(=O)c2ccc(Br)o2)C(c2ccccc2)c2cc(F)ccc2N1 (stereo not given)
inactive: growth inhibition [1] -12.5% | growth inhibition [2] -28% | viability increase [3] -5.91% | viability [4] 84.9% | viability [5] 78.7% | inhibition [6] 1.08% | RAM network inhibition [7] 2.36%

O=C(NCc1ccc2c(c1)OCO2)c1nnc(Cc2ccc(Cl)cc2)o1
inactive: growth inhibition [1] -5.43% | growth inhibition [2] 4.12% | viability increase [3] 2.05% | viability [4] 103% | viability [5] 103% | inhibition [6] 2.2% | RAM network inhibition [7] 5.48%

COc1ccc(Cl)cc1N(CC(=O)N1CCC(C)CC1)S(C)(=O)=O
inactive: growth inhibition [1] 5.7% | growth inhibition [2] 0.85% | viability increase [3] -1.75% | viability [4] 96.6% | viability [5] 92.7% | inhibition [6] 0.155% | RAM network inhibition [7] 1.72%

CCN1C(=O)c2cccc3c(NC(=O)c4ccc(S(=O)(=O)N5CCOCC5)cc4)ccc1c23
inactive: growth inhibition [1] 14.5% | growth inhibition [2] 3.86% | viability increase [3] -6.36% | viability [4] 65.6% | viability [5] 65.8% | inhibition [6] 1.11% | RAM network inhibition [7] 2.6%

CC(=O)c1ccc(Nc2cc(C)nc3nc(C)nn23)cc1
inactive: growth inhibition [1] -0.07% | growth inhibition [2] -9.04% | viability increase [3] -3.3% | viability [4] 103% | viability [5] 100% | inhibition [6] 0.72% | RAM network inhibition [7] -1.56%

CCOC(=O)c1ccc(NC(=O)C2CCCN(S(=O)(=O)c3cnc[nH]3)C2)cc1 (stereo not given)
inactive: growth inhibition [1] 2.33% | growth inhibition [2] 2.53% | viability increase [3] 0.94% | viability [4] 105% | viability [5] 96.7% | inhibition [6] 0.31% | RAM network inhibition [7] 2.17%

O=C1CC(c2ccccc2)C(C(=O)Nc2ccccc2F)N1 (stereo not given)
inactive: growth inhibition [1] -17.2% | growth inhibition [2] 2% | viability increase [3] -0.74% | viability [4] 104% | viability [5] 99.3% | inhibition [6] 0.81% | RAM network inhibition [7] 4.18%

Cc1cc2oc(C(=O)NCc3ccncc3)c(C)c2cc1C
inactive: growth inhibition [1] -3.59% | growth inhibition [2] 10.7% | viability increase [3] 0.54% | viability [4] 96.4% | viability [5] 89.6% | inhibition [6] 0.7% | RAM network inhibition [7] -0.89%

COc1cccc(OC)c1C(=O)Nc1nnc(C(C)C)s1
inactive: growth inhibition [1] -6.36% | growth inhibition [2] 6.23% | viability increase [3] -1.98% | viability [4] 89.9% | viability [5] 85.1% | inhibition [6] 2.25% | RAM network inhibition [7] 0.97%

CC(=O)c1cccc(NC2c3ccccc3C(=O)N2Cc2ccc3c(c2)OCO3)c1 (stereo not given)
inactive: growth inhibition [1] -2.94% | growth inhibition [2] 7.7% | viability increase [3] -2.61% | viability [4] 92.7% | viability [5] 79.6% | inhibition [6] 2.9% | RAM network inhibition [7] 2.2%

CC(=O)Nc1ccc(NC(=O)C2CC(=O)N(c3cccc(C)c3C)C2)cc1 (stereo not given)
inactive: growth inhibition [1] -21.2% | growth inhibition [2] -8.03% | viability increase [3] -1.32% | viability [4] 93.8% | viability [5] 91.2% | inhibition [6] 0.435% | RAM network inhibition [7] 2.95%

Cc1ccc(N(CC(O)CN2CCCC2)S(=O)(=O)c2ccccc2)cc1 (stereo not given)
inactive: growth inhibition [1] -1.29% | growth inhibition [2] -3.1% | viability increase [3] -2.89% | viability [4] 94.2% | viability [5] 91.2% | inhibition [6] -0.105% | RAM network inhibition [7] 5.78%

Cc1c(C(=O)NCc2cccnc2)oc2ccccc12
inactive: growth inhibition [1] -3.83% | growth inhibition [2] -5.65% | viability increase [3] -3.9% | viability [4] 99.2% | viability [5] 87% | inhibition [6] 1.27% | RAM network inhibition [7] 1.07%

COc1ccc(-c2[nH]ncc2-c2cnc(C)s2)c(O)c1
inactive: growth inhibition [1] -13.3% | growth inhibition [2] -13% | viability increase [3] -1.25% | viability [4] 99.2% | viability [5] 98.9% | inhibition [6] 2% | RAM network inhibition [7] 2.98%
